According to ChEMBL document CHEMBL4371044, “Celastrol Promotes Weight Loss in Diet-Induced Obesity by Inhibiting the Protein Tyrosine Phosphatases PTP1B and TCPTP in the Hypothalamus” (J Med Chem, 2018):
Calls of active or inactive are those of the source. No cut-off for these calls is given here.

Experiments:
Mus musculus = experiment: Antiobesity activity in high fat diet-induced obese Ptpn2fl/fl null C57BL/6 mouse assessed as hypophagia at 100 ug/kg, ip for 10 consecutive days; type: functional, organism-based
[1] = target: T1, Tyrosine-protein phosphatase non-receptor type 1 (Homo sapiens, UniProt P18031); experiment: (§1) Binding affinity to human N-terminal His6-tagged PTP1B catalytic domain (1 to 298 residues) expressed in Escherichia coli strain Rosetta2 (DE3) assessed as dissociation rate constant […]
T1 sequence (P18031 whole entry): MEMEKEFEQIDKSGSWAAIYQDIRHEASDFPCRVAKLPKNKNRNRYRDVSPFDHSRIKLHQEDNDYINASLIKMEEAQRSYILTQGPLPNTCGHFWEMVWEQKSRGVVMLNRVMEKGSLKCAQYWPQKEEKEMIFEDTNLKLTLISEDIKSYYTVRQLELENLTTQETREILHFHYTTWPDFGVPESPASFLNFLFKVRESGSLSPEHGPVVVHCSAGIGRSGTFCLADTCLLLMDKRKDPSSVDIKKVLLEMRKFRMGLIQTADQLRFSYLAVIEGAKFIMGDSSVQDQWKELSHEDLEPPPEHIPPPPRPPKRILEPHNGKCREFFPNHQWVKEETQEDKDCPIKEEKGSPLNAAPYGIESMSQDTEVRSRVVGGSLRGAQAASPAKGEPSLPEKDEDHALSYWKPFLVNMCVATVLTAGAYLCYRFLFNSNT

[2] = target: T2, Tyrosine-protein phosphatase non-receptor type 1 (Homo sapiens) (UniProt P18031); experiment: Binding affinity to human N-terminal His6-tagged PTP1B catalytic domain (1 to 298 residues) expressed in Escherichia coli strain Rosetta2 (DE3) assessed as association half life using DiFMUP as substrate preincubated for 10 mins followed by substrate addition measured for 10 mins fluorescence assay
T2 sequence (whole entry): T1 sequence (P18031 whole entry)

[3] = target: T3, Tyrosine-protein phosphatase non-receptor type 2 (Homo sapiens) (UniProt P17706); experiment: Inhibition of human N-terminal His6-tagged TCPTP catalytic domain (1 to 336 residues) expressed in Escherichia coli strain Rosetta2 (DE3) using DiFMUP as substrate preincubated for 10 mins followed by substrate addition and measured after 10 mins in presence of 0.1 mg/ml BSA by fluorescence assay
T3 sequence (whole entry): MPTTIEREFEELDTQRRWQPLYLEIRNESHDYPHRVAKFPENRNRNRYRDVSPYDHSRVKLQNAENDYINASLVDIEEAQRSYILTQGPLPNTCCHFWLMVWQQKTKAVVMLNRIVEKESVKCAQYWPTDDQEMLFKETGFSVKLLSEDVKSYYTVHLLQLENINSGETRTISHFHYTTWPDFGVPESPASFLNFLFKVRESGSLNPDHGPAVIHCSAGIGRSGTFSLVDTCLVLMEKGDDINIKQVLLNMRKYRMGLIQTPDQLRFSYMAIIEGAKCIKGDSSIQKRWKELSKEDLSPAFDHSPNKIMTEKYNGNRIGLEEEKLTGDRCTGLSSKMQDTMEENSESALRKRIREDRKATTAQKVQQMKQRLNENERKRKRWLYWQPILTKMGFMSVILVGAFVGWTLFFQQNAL
In short: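 DiFMUP IC50 assay (1 nM enzyme, 10 min preincubation, substrate at Km, 37 °C, ex 358/em 455 nm), repeated as an aggregation check under three altered conditions: 10-fold enzyme (10 nM), 0.05% Tween 20, or 0.1 mg/mL BSA in buffer.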

[4] = target: T1, Tyrosine-protein phosphatase non-receptor type 1; experiment: as §1, with “association” for “dissociation”
[5] = Inhibition of mouse LMPTP-A (1 to 158 residues) expressed in Escherichia coli strain BL21(DE3) using DiFMUP as substrate preincubated for 10 mins followed by substrate addition and measured after 10 mins by fluorescence assay
In short: (§2)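 Selectivity panel on enzymes expressed in E. coli BL21(DE3), purified by nickel affinity then size exclusion. DiFMUP fluorescence assay run as for PTP1B/TCPTP, with per-enzyme conditions in a supplementary table; nonlinear regression for IC50; three independent experiments.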

[6] = target: T4, Receptor-type tyrosine-protein phosphatase eta (Homo sapiens, UniProt Q12913); experiment: Inhibition of human PTPRJ (1019 to 1311 residues) expressed in Escherichia coli strain BL21(DE3) using DiFMUP as substrate preincubated for 10 mins followed by substrate addition and measured after 10 mins by fluorescence assay; in short: as §2
T4 sequence (Q12913 whole entry): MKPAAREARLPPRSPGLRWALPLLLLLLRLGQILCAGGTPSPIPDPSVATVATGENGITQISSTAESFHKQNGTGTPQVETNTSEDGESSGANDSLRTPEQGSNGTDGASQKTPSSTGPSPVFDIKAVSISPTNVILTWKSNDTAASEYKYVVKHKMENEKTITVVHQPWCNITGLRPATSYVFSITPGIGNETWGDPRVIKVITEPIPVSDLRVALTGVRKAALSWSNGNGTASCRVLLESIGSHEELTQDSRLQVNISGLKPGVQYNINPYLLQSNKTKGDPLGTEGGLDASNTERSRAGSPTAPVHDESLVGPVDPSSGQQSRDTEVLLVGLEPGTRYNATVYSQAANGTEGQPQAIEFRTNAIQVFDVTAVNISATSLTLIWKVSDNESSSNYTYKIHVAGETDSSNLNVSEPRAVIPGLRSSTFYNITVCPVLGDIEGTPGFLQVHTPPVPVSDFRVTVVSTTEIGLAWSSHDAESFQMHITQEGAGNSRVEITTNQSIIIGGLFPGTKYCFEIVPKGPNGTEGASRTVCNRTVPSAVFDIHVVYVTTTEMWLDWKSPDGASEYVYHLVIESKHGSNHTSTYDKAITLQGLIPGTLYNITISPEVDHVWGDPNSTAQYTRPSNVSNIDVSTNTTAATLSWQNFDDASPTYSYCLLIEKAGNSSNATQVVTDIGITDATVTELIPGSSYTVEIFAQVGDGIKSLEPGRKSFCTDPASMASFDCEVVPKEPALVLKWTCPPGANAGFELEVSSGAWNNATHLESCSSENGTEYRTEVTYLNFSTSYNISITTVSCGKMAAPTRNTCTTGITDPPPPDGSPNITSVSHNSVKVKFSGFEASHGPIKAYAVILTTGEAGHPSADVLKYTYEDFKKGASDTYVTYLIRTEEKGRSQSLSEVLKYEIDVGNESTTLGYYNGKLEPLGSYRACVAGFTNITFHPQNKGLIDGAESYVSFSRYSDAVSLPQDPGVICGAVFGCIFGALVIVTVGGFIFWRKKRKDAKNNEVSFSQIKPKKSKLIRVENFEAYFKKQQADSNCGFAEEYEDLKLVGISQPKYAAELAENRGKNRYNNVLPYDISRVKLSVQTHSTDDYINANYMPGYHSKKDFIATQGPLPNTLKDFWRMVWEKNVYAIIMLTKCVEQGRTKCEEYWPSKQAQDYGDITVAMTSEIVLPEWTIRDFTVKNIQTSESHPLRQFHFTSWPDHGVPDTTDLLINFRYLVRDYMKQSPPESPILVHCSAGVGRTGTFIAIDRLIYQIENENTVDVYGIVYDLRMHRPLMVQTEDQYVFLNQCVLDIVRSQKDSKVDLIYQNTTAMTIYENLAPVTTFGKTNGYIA

In the case of `CC1=C(O)C(=O)C=C2C1=CC=C1[C@@]2(C)CC[C@@]2(C)[C@@H]3C[C@](C)(C(=O)O)CC[C@]3(C)CC[C@]12C` [CELASTROL], the inhibition (Mus musculus) is reported as “Active”, the koff [1] is reported as 3.62 ×10⁻⁴ /s and the T1/2 [2] is reported as 31.9 min. The inhibition [3] was “Active”, the kon [4] was 59.46 M⁻¹ s⁻¹ and the IC50 [5] was 95.3 µM. It also gave an IC50 [6] of 111 µM.
